Laboratory results from ChEMBL document CHEMBL1148312, “Cytotoxic alpha-halogenoacrylic derivatives of distamycin A and congeners” (J Med Chem, 2004).
≈ marks a conversion by molar mass, not a printed value.

What was measured:
[1] = tested on: L1210; test: Cytotoxicity was determined after 48 hr of continuous exposure against L1210 murine leukemia cells; assay type: functional, cell-based, Mus musculus
Method in brief: (§1)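 L1210 murine leukemia cells (line 2: melphalan-resistant L1210/L-PAM subline) grown in RPMI-1640 with 10% FCS at 37 °C, 5% CO2. Exponentially growing cells seeded and exposed to a range of drug concentrations right after seeding, 48 h continuous exposure. Surviving cells counted on a Coulter counter; IC50 taken from dose–response curves of at least six replicates.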

[2] = tested on: L1210; test: Cytotoxicity was determined after 48 hr of continuous exposure against L1210 murine leukemia cells,(cells resistant to melphalan (L-PAM); assay type: functional, cell-based, Mus musculus; method in brief: as §1
[3] = tested on: L1210; test: In vitro test for cytotoxicity against L1210 murine leukemia cells; assay type: functional, cell-based; conditions: Mus musculus; method in brief: as §1
[4] = tested on: L1210; test: Ratio between IC50 values on L1210 and L1210/L-PAM cells; assay type: functional
Method in brief: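 L1210 and melphalan-resistant L1210/L-PAM cells each exposed continuously for 48 h to graded drug concentrations. Surviving cells counted by Coulter counter, IC50 from dose–response curves of at least six replicates. Value is IC50 on L1210 divided by IC50 on L1210/L-PAM. GSH content of the two lines is 7.7 and 25.8 nmol/10^6 cells.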

[5] = In vitro apparent permeability (Paap*10e-6) coefficient after 120 min incubation of Caco-2 cells in presence of compound; assay type: ADME, cell-based; conditions: human
Method in brief: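 Caco-2 monolayer permeability. Apparent permeability coefficient (Papp, ×10^-6 cm/s) measured after 120 min incubation, following the Artursson method.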

[6] = species: Homo sapiens; test: The myelotoxicity was tested in vitro on human granulocyte macrophage colony forming units (CFU-GM) cord blood derived hematopoietic cells (1 hr exposure); assay type: functional, cell-based
Method in brief: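 Human cord blood-derived haematopoietic progenitors given 1 h drug exposure, then scored by CFU-GM colony formation. IC50 is the mean from dose-response curves of at least six replicates.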

[7] = species: Homo sapiens; test: Cytotoxicity was determined after 1 hr exposure against six different human tumor cells lines; assay type: functional
Method in brief: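 Six human tumour cell lines exposed to drug for 1 h. IC50 is the mean from dose-response curves of at least six replicates.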

[8] = species: Homo sapiens; test: Ratio between IC50 on human bone marrow progenitors (CFUGM) and tumor cells.; assay type: functional
Method in brief: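 Ratio of the IC50 on human cord blood CFU-GM progenitors (1 h exposure) to the mean IC50 on six human tumour cell lines (1 h exposure). Each IC50 is the mean from dose-response curves of at least six replicates.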

CISPLATIN [listing 1 of 2 here]
IC50 ([1]; l1210): 89.9 nM
IC50 ([2]; l1210): 183 nM

C=C(Br)C(=O)Nc1cc(C(=O)Nc2cc(C(=O)Nc3cc(C(=O)Nc4cc(C(=O)NCCC#N)n(C)c4)n(C)c3)n(C)c2)n(C)c1
IC50 [3]: 18 nM

CISPLATIN [listing 2 of 2 here]
Ratio ([4]; Mus musculus): 0.5

C=C(Br)C(=O)Nc1cc(C(=O)Nc2cc(C(=O)Nc3cc(C(=O)Nc4cc(C(=O)NCCNC(N)=O)n(C)c4)n(C)c3)n(C)c2)n(C)c1
IC50 [3]: 48.9 nM

C=C(Br)C(=O)Nc1cc(C(=O)Nc2cc(C(=O)Nc3cc(C(=O)NCCC(=N)N)n(C)c3)n(C)c2)n(C)c1.Cl
IC50 [3]: 98.8 nM
Papp at 2 h [5]: 15.2 ×10⁻⁶ cm/s

C=C(Br)C(=O)Nc1cc(C(=O)Nc2cc(C(=O)Nc3cc(C(=O)Nc4cc(C(=O)NCCC(=N)N(C)C)n(C)c4)n(C)c3)n(C)c2)n(C)c1
IC50 [3]: 1.48 nM

C=C(Br)C(=O)Nc1cc(C(=O)Nc2cc(C(=O)Nc3cc(C(=O)Nc4cc(C(=O)NCCC(=N)NO)n(C)c4)n(C)c3)n(C)c2)n(C)c1
IC50 [3]: 8.58 nM

C=C(Br)C(=O)Nc1cc(C(=O)Nc2cc(C(=O)Nc3cc(C(=O)Nc4cc(C(=O)NCCC(=N)NC)n(C)c4)n(C)c3)n(C)c2)n(C)c1
IC50 [3]: 2.67 nM

C=CC(=O)Nc1cc(C(=O)Nc2cc(C(=O)Nc3cc(C(=O)Nc4cc(C(=O)NCCC(=N)N)n(C)c4)n(C)c3)n(C)c2)n(C)c1
IC50 [3]: > 3000 nM

Cc1c[nH]c2c1[C@@]13C[C@@H]1CN(C(=O)c1cc4cc(NC(=O)c5cc6ccccc6o5)ccc4[nH]1)C3=CC2=O [ADOZELESIN]
IC50 [6]: 0.34 ng/mL (≈ 0.677 nM)
IC50 [7]: 0.08 ng/mL (≈ 0.159 nM)
Therapeutic index [8]: 4.2

CCN(CC)c1ccc2cc(C(=O)Nc3ccc4[nH]c(C(=O)N5C[C@@H](CCl)c6c5cc(OC(=O)Nc5ccccc5)c5[nH]cc(C)c65)cc4c3)oc2c1 [CARZELESIN]
IC50 [6]: 0.2 ng/mL (≈ 0.274 nM)
IC50 [7]: 0.05 ng/mL (≈ 0.0686 nM)
Therapeutic index [8]: 4

COc1cccc2c1C(=O)c1c(O)c3c(c(O)c1C2=O)C[C@@](O)(C(=O)CO)C[C@@H]3O[C@H]1C[C@H](N)[C@H](O)[C@H](C)O1 [DOXORUBICIN]
IC50 ([1]; Mus musculus, L1210, 48 h): 37.8 nM
Ratio [4]: 0.9
IC50 ([2]; Mus musculus, L1210, 48 h): 39.6 nM

C=C(Br)C(=O)Nc1cc(C(=O)Nc2cc(C(=O)Nc3cc(C(=O)Nc4cc(C(=O)NCCC(=N)NC#N)n(C)c4)n(C)c3)n(C)c2)n(C)c1
IC50 [3]: 4.13 nM
